Key:
MDA-MB-231 [1] = assay: Potentiation of 25 uM cisplatin-induced toxicity in 1 uM cisplatin resistant human MDA-MB-231 cells at 0.5 uM pretreated for 48 hrs followed by 1 uM cisplatin treatment by MTT assay; type: functional
A2780 [2] = assay: Potentiation of 5 uM cisplatin-induced toxicity in 5 uM cisplatin resistant human A2780 cells at 0.25 uM pretreated for 48 hrs followed by 5 uM cisplatin treatment by MTT assay; type: functional
KYSE-510 [3] = assay: Potentiation of 0.75 uM cisplatin-induced toxicity in 0.5 uM cisplatin resistant human KYSE-510 cells at 1.5 uM pretreated for 48 hrs followed by 0.5 uM cisplatin treatment by MTT assay; type: functional
In short: (§1)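 Cisplatin-resistant Kyse510 CisR (derived by weekly cycles of cisplatin over 24−30 weeks), grown in RPMI 1640 with 10% FCS at 37 °C, 5% CO₂. Test agent added 48 h before cisplatin, then 72 h further incubation. Viability by MTT (read at 544/690 nm) relative to untreated control wells. Combination index by Chou−Talalay method. Mean of three experiments.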

KYSE-510 [4] = assay: Potentiation of 0.75 uM cisplatin-induced toxicity in 0.5 uM cisplatin resistant human KYSE-510 cells at 0.5 uM pretreated for 48 hrs followed by 0.5 uM cisplatin treatment by MTT assay; type: functional; in short: as §1
A2780 [5] = assay: Potentiation of 1 uM cisplatin-induced toxicity in 5 uM cisplatin resistant human A2780 cells at 1 uM pretreated for 48 hrs followed by 5 uM cisplatin treatment by MTT assay; type: functional
CAL-27 [6] = assay: Potentiation of 1 uM cisplatin-induced toxicity in 1 uM cisplatin resistant human CAL27 cells at 1 uM pretreated for 48 hrs followed by 1 uM cisplatin treatment by MTT assay; type: functional
A2780 [7] = assay: Potentiation of 1 uM cisplatin-induced toxicity in 5 uM cisplatin resistant human A2780 cells at 0.5 uM pretreated for 48 hrs followed by 5 uM cisplatin treatment by MTT assay; type: functional
A2780 [8] = assay: Potentiation of 1 uM cisplatin-induced toxicity in 5 uM cisplatin resistant human A2780 cells at 0.25 uM pretreated for 48 hrs followed by 5 uM cisplatin treatment by MTT assay; type: functional
KYSE-510 [9] = assay: Potentiation of 0.5 uM cisplatin-induced toxicity in 0.5 uM cisplatin resistant human KYSE-510 cells at 1.5 uM pretreated for 48 hrs followed by 0.5 uM cisplatin treatment by MTT assay; type: functional
MDA-MB-231 [10] = assay: Potentiation of 5 uM cisplatin-induced toxicity in 1 uM cisplatin resistant human MDA-MB-231 cells at 0.5 uM pretreated for 48 hrs followed by 1 uM cisplatin treatment by MTT assay; type: functional
A2780 [11] = assay: Potentiation of cisplatin-induced toxicity in cisplatin resistant human A2780 cells at 1 uM pretreated for 48 hrs followed by cisplatin treatment by MTT assay; type: functional
In short: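 Resistant sublines pretreated 48 h with 1 μM HDAC inhibitor, then cisplatin over a concentration range for 72 h; MTT viability read at 544/690 nm. Cisplatin IC50 from four-parameter logistic fit of pooled data (≥3 experiments, triplicate); shift factor = IC50 of cisplatin alone divided by IC50 of the combination.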

Histone deacetylase 5 = Histone deacetylase 5 (Homo sapiens, UniProt Q9UQL6); assay: Inhibition of human HDAC5 by fluorescence assay
Histone deacetylase 5, sequence (Q9UQL6 whole entry): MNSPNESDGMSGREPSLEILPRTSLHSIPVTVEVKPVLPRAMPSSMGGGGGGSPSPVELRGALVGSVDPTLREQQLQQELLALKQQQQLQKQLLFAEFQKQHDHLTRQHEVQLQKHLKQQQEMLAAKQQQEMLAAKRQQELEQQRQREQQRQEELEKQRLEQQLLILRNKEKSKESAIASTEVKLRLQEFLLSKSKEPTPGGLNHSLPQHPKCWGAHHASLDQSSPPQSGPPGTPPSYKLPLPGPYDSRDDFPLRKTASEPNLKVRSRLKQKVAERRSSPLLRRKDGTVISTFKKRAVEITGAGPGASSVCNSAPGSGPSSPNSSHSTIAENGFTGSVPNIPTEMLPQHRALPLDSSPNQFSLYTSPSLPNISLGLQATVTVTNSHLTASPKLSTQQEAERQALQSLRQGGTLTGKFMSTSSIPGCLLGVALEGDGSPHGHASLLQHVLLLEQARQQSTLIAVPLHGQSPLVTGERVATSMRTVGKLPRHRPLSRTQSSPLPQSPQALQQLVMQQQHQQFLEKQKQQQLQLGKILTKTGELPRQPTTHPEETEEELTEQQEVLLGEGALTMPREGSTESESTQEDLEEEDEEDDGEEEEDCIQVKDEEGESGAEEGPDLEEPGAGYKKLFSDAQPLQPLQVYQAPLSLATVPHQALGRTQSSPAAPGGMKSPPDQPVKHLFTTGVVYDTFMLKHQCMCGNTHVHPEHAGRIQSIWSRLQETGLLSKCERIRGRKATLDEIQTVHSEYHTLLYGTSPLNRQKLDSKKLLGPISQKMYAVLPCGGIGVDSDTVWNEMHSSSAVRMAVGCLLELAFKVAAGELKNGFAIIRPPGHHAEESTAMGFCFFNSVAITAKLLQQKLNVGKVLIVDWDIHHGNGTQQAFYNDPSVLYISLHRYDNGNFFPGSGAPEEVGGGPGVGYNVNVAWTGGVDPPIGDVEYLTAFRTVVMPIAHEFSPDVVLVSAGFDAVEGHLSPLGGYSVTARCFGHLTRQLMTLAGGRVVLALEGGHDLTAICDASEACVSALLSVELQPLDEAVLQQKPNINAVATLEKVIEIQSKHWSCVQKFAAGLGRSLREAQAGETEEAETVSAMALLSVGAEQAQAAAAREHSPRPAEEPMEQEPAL

Histone deacetylase 4 = Histone deacetylase 4 (Homo sapiens, UniProt P56524); assay: Inhibition of human HDAC4 by fluorescence assay
Histone deacetylase 4, sequence (P56524 whole entry): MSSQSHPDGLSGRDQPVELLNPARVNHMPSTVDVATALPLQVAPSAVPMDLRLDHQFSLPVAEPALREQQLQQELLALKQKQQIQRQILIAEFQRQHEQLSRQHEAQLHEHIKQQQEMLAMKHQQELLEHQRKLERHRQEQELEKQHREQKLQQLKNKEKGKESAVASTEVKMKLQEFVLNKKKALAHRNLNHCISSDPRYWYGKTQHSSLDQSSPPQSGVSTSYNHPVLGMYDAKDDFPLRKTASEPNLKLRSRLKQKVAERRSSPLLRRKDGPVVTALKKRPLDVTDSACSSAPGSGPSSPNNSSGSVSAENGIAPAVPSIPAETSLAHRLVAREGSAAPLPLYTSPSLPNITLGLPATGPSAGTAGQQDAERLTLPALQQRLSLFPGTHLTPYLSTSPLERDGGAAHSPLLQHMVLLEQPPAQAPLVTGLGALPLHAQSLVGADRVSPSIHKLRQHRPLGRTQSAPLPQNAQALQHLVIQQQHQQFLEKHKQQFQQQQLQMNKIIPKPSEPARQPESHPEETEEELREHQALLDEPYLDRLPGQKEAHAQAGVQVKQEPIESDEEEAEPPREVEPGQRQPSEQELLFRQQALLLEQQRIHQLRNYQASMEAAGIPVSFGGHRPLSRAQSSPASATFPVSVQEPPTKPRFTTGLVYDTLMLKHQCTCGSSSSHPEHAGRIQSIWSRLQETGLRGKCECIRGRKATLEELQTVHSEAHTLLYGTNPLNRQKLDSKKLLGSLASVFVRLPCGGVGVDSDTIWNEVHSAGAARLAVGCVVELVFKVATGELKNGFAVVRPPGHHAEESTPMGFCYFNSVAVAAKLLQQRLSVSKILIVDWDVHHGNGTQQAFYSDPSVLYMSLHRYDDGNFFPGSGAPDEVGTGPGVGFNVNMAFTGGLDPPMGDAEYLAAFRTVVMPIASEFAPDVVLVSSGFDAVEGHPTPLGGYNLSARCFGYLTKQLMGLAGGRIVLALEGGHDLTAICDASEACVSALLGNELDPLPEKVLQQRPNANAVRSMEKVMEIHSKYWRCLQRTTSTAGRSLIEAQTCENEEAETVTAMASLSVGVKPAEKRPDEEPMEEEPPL

Histone deacetylase = assay: Inhibition of HDAC in cisplatin sensitive human MDA-MB-231 cells after 18 hrs by fluorescence assay; type: cell-based
A2780 [12] = assay: Potentiation of 20 uM cisplatin-induced toxicity in 5 uM cisplatin resistant human A2780 cells at 1.5 uM pretreated for 48 hrs followed by 5 uM cisplatin treatment by MTT assay; type: functional
A2780 [13] = assay: Potentiation of 20 uM cisplatin-induced toxicity in 5 uM cisplatin resistant human A2780 cells at 0.25 uM pretreated for 48 hrs followed by 5 uM cisplatin treatment by MTT assay; type: functional
CAL-27 [14] = assay: Potentiation of 45 uM cisplatin-induced toxicity in 1 uM cisplatin resistant human CAL27 cells at 1 uM pretreated for 48 hrs followed by 1 uM cisplatin treatment by MTT assay; type: functional
A2780 [15] = assay: Potentiation of 10 uM cisplatin-induced toxicity in 5 uM cisplatin resistant human A2780 cells at 1.5 uM pretreated for 48 hrs followed by 5 uM cisplatin treatment by MTT assay; type: functional
KYSE-510 [16] = assay: Potentiation of 3.16 uM cisplatin-induced toxicity in 0.5 uM cisplatin resistant human KYSE-510 cells at 1 uM pretreated for 48 hrs followed by 0.5 uM cisplatin treatment by MTT assay; type: functional
MDA-MB-231 [17] = assay: Potentiation of 40 uM cisplatin-induced toxicity in 1 uM cisplatin resistant human MDA-MB-231 cells at 1.5 uM pretreated for 48 hrs followed by 1 uM cisplatin treatment by MTT assay; type: functional
MDA-MB-231 [18] = assay: Potentiation of 40 uM cisplatin-induced toxicity in 1 uM cisplatin resistant human MDA-MB-231 cells at 1 uM pretreated for 48 hrs followed by 1 uM cisplatin treatment by MTT assay; type: functional
MDA-MB-231 [19] = assay: Potentiation of 40 uM cisplatin-induced toxicity in 1 uM cisplatin resistant human MDA-MB-231 cells at 0.5 uM pretreated for 48 hrs followed by 1 uM cisplatin treatment by MTT assay; type: functional
A2780 [20] = assay: Potentiation of 8 uM cisplatin-induced toxicity in 5 uM cisplatin resistant human A2780 cells at 1 uM pretreated for 48 hrs followed by 5 uM cisplatin treatment by MTT assay; type: functional
A2780 [21] = assay: Potentiation of 8 uM cisplatin-induced toxicity in 5 uM cisplatin resistant human A2780 cells at 0.5 uM pretreated for 48 hrs followed by 5 uM cisplatin treatment by MTT assay; type: functional
A2780 [22] = assay: Potentiation of 8 uM cisplatin-induced toxicity in 5 uM cisplatin resistant human A2780 cells at 0.25 uM pretreated for 48 hrs followed by 5 uM cisplatin treatment by MTT assay; type: functional
KYSE-510 [23] = assay: Potentiation of 1 uM cisplatin-induced toxicity in 0.5 uM cisplatin resistant human KYSE-510 cells at 0.5 uM pretreated for 48 hrs followed by 0.5 uM cisplatin treatment by MTT assay; type: functional
MDA-MB-231 [24] = assay: Potentiation of 25 uM cisplatin-induced toxicity in 1 uM cisplatin resistant human MDA-MB-231 cells at 1 uM pretreated for 48 hrs followed by 1 uM cisplatin treatment by MTT assay; type: functional

Cc1cc(C)cc(C(=O)NOCCCCCC(=O)NO)c1
Activity (MDA-MB-231 [1]): Dose-dependent effect | fractional inhibitory concentration index (FICI) (MDA-MB-231 [1]): 0.79 | Activity (A2780 [2]): Dose-dependent effect | fractional inhibitory concentration index (FICI) (A2780 [2]): 0.85 | Activity (KYSE-510 [3]): Dose-dependent effect | fractional inhibitory concentration index (FICI) (KYSE-510 [3]): 0.05 | Activity (KYSE-510 [4]): Dose-dependent effect | fractional inhibitory concentration index (FICI) (KYSE-510 [4]): 0.07 | Activity (A2780 [5]): Dose-dependent effect | fractional inhibitory concentration index (FICI) (A2780 [5]): 0.82 | Activity (CAL-27 [6]): Dose-dependent effect | Activity (A2780 [7]): Dose-dependent effect | fractional inhibitory concentration index (FICI) (A2780 [7]): 0.85 | Activity (A2780 [8]): Dose-dependent effect | Activity (KYSE-510 [9]): Dose-dependent effect | fractional inhibitory concentration index (FICI) (KYSE-510 [9]): 0.06 | Activity (MDA-MB-231 [10]): Dose-dependent effect | fractional inhibitory concentration index (FICI) (MDA-MB-231 [10]): <0.2 | Activity (A2780 [11]): Dose-dependent effect | fold change (FC) (A2780 [11]): 4.02 | IC50 (Histone deacetylase 5): 4.22 nM | IC50 (Histone deacetylase 4): 11.9 nM | IC50 (Histone deacetylase): 460 nM | Activity (A2780 [12]): Dose-dependent effect | fractional inhibitory concentration index (FICI) (A2780 [12]): 0.64 | Activity (A2780 [13]): Dose-dependent effect | fractional inhibitory concentration index (FICI) (A2780 [13]): 0.76 | Activity (CAL-27 [14]): Dose-dependent effect | fractional inhibitory concentration index (FICI) (CAL-27 [14]): 0.27 | Activity (A2780 [15]): Dose-dependent effect | fractional inhibitory concentration index (FICI) (A2780 [15]): 0.68 | Activity (KYSE-510 [16]): Dose-dependent effect | fractional inhibitory concentration index (FICI) (KYSE-510 [16]): 0.09 | Activity (MDA-MB-231 [17]): Dose-dependent effect | fractional inhibitory concentration index (FICI) (MDA-MB-231 [17]): 0.84 | Activity (MDA-MB-231 [18]): Dose-dependent effect | fractional inhibitory concentration index (FICI) (MDA-MB-231 [18]): 0.78 | Activity (MDA-MB-231 [19]): Dose-dependent effect | fractional inhibitory concentration index (FICI) (MDA-MB-231 [19]): 0.88 | Activity (A2780 [20]): Dose-dependent effect | fractional inhibitory concentration index (FICI) (A2780 [20]): 0.59 | Activity (A2780 [21]): Dose-dependent effect | fractional inhibitory concentration index (FICI) (A2780 [21]): 0.66 | Activity (A2780 [22]): Dose-dependent effect | fractional inhibitory concentration index (FICI) (A2780 [22]): 0.78 | Activity (KYSE-510 [23]): Dose-dependent effect | fractional inhibitory concentration index (FICI) (KYSE-510 [23]): 0.08 | Activity (MDA-MB-231 [24]): Dose-dependent effect | fractional inhibitory concentration index (FICI) (MDA-MB-231 [24]): 0.72
